The subject of assay [1] is Rhesus monkey. In words: Anti-obesity activity in type 2 diabetes rhesus monkey model assessed as weight loss at 30 ug/kg, sc qd for 3 weeks relative to control. Format: functional, Macaca mulatta. The note with it: dose 30 µg/kg.
Assay [2] deals with Rhesus monkey. In words: Anti-obesity activity in type 2 diabetes rhesus monkey model assessed as reduction in cumulative food intake at 30 ug/kg, sc qd for 3 weeks and measured daily for 21 days relative to baseline. Type of assay: functional, Macaca mulatta. The note with it: dose 30 µg/kg. On the set-up: scale not given: the % may be the effect or the level left.
The subject of assay [3] is Rhesus monkey. In words: Antidiabetic activity in type 2 diabetes rhesus monkey model assessed as corrected fasting glucose level at 30 ug/kg, sc qd for 3 weeks and measured on day 22 by intravenous glucose tolerance test. Format: functional, Macaca mulatta. The following applies: dose 30 µg/kg, time 22 day. In outline:
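Type 2 diabetic rhesus monkeys received daily dosing for 3 weeks, alongside vehicle and a liraglutide benchmark at 30 μg/kg. Fasting plasma glucose was compared with baseline or vehicle, and fasting insulin with vehicle.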

The test system of assay [4] is Rhesus monkey. In words: Anti-obesity activity in type 2 diabetes rhesus monkey model assessed as reduction in body weight at 30 ug/kg, sc qd for 1 week and measured during 1 week relative to control. Format: functional, Macaca mulatta. On the set-up: scale not given: the % may be the effect or the level left. The note with it: dose 30 µg/kg, time 1 weeks.
For assay [5], the system named is Rhesus monkey. In words: Anti-obesity activity in type 2 diabetes rhesus monkey model assessed as reduction in body weight at 30 ug/kg, sc qd for 2 weeks and measured during second week of dosing relative to control. Format: functional, Macaca mulatta. On the set-up: scale not given: the % may be the effect or the level left. The following applies: dose 30 µg/kg.

For assay [6], the system named is Rhesus monkey. In words: Anti-obesity activity in type 2 diabetes rhesus monkey model assessed as reduction in body weight at 30 ug/kg, sc qd for 3 weeks and measured during third week of dosing relative to control. Type of assay: functional, Macaca mulatta. The following applies: dose 30 µg/kg. Also noted: scale not given: the % may be the effect or the level left.

For assay [7], the target named is Glucagon-like peptide 1 receptor (Homo sapiens, UniProt P43220). In words: Agonist activity at human GLP1R expressed in frozen cells assessed as increase in cAMP production measured after 1 hr by HitHunter luminescence assay. Format: functional, cell-based.
Sequence of Glucagon-like peptide 1 receptor (P43220 whole entry): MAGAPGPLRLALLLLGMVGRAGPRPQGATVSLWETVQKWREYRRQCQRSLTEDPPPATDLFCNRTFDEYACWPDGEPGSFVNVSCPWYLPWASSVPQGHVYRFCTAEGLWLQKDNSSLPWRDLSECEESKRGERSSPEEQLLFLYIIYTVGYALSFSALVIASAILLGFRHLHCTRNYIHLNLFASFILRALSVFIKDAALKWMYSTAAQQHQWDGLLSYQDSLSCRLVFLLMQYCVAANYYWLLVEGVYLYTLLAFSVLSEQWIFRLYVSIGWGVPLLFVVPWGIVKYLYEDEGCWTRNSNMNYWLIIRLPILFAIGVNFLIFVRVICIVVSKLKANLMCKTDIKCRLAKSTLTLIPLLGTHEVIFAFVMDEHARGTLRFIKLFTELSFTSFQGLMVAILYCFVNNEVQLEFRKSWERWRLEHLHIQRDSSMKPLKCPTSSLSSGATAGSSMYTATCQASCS
A short description of assay [8]: Agonist activity at rhesus monkey GLP1R. On the set-up: species or system Macaca mulatta.
The species entered for assay [9] is Macaca mulatta. In words: Selectivity ratio of EC50 for rhesus monkey GCGR to EC50 for rhesus monkey GLP1R.
Assay [10] can be described thus: Agonist activity at rhesus monkey GCGR. On the set-up: species or system Macaca mulatta.
Assay [11] deals with Glucagon receptor (Homo sapiens, UniProt P47871). In words: Agonist activity at human GCGR expressed in frozen cells assessed as increase in cAMP production measured after 1 hr by HitHunter luminescence assay. Type of assay: functional, cell-based.
Sequence of Glucagon receptor (P47871 whole entry): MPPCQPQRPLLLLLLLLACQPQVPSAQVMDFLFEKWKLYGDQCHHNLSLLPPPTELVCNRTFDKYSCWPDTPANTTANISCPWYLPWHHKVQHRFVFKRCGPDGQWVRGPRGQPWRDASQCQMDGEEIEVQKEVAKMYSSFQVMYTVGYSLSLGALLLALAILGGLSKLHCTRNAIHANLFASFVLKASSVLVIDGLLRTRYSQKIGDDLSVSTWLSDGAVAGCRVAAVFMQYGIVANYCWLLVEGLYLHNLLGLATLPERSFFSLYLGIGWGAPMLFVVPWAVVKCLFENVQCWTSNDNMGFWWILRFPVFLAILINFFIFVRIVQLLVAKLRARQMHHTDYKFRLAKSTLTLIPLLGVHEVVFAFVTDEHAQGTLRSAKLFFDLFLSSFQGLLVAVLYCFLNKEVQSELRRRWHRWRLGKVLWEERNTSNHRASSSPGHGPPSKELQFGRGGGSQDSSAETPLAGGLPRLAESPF
Assay [12] is filed under the species Homo sapiens. In words: Selectivity ratio of EC50 for human GCGR expressed in frozen cells to EC50 for human GLP1R expressed in frozen cells. Type of assay: cell-based.

For three molecules, Activity, EC50 and Ratio EC50 results are on record in ChEMBL document CHEMBL5126614 (ACS Med Chem Lett, 2022).

SMILES strings stand for the structures.

For the molecule `CCCCCCCCCCCCCCCC(=O)N[C@@H](CCC(=O)NCCCC[C@H](NC(=O)[C@H](C)NC(=O)[C@H](C)NC(=O)[C@H](CCC(N)=O)NC(=O)CNC(=O)[C@H](CCC(=O)O)NC(=O)[C@H](CC(C)C)NC(=O)[C@H](Cc1ccc(O)cc1)NC(=O)[C@H](CO)NC(=O)[C@H](CO)NC(=O)[C@@H](NC(=O)[C@H](CC(=O)O)NC(=O)[C@H](CO)NC(=O)[C@@H](NC(=O)[C@H](Cc1ccccc1)NC(=O)[C@@H](NC(=O)CNC(=O)[C@H](CCC(=O)O)NC(=O)[C@H](C)NC(=O)[C@@H](N)Cc1cnc[nH]1)[C@@H](C)O)[C@@H](C)O)C(C)C)C(=O)N[C@@H](CCC(=O)O)C(=O)N[C@@H](Cc1ccccc1)C(=O)N[C@H](C(=O)N[C@@H](C)C(=O)N[C@@H](Cc1c[nH]c2ccccc12)C(=O)N[C@@H](CC(C)C)C(=O)N[C@H](C(=O)N[C@@H](CCCNC(=N)N)C(=O)NCC(=O)N[C@@H](CCCNC(=N)N)C(=O)NCC(=O)O)C(C)C)[C@@H](C)CC)C(=O)O` [LIRAGLUTIDE], the Activity in assay [1] is 3.3%; in [2], 32%; in assay [3] it was 30 mg/dL; in assay [4], 1.7%; in [5], 1%; in assay [6] it was 0.6%.
Turning to `CCCCCCCCCCCCCCCC(=O)N[C@@H](CCC(=O)N[C@@H](CCC(=O)NCCCC[C@H](NC(=O)[C@H](CC(=O)O)NC(=O)[C@H](CO)NC(=O)[C@@H](NC(=O)[C@H](Cc1ccccc1)NC(=O)[C@@H](NC(=O)CNC(=O)[C@H](CCC(N)=O)NC(=O)C(C)(C)NC(=O)[C@@H](N)Cc1cnc[nH]1)[C@@H](C)O)[C@@H](C)O)C(=O)N[C@@H](CO)C(=O)N[C@@H](CCCCN)C(=O)N[C@@H](Cc1ccc(O)cc1)C(=O)N[C@@H](CC(C)C)C(=O)N[C@@H](CC(=O)O)C(=O)NC(C)(C)C(=O)N[C@@H](CCCNC(=N)N)C(=O)N[C@@H](C)C(=O)N[C@@H](C)C(=O)N[C@@H](CCC(N)=O)C(=O)N[C@@H](CC(=O)O)C(=O)N[C@@H](Cc1ccccc1)C(=O)N[C@H](C(=O)N[C@@H](CCC(N)=O)C(=O)N[C@@H](Cc1c[nH]c2ccccc12)C(=O)N[C@@H](CC(C)C)C(=O)N[C@@H](CCSC)C(=O)N[C@@H](CC(=O)O)C(=O)N[C@H](C(=O)N[C@@H](CCCCNC(=O)CC[C@H](N)C(=O)O)C(N)=O)[C@@H](C)O)C(C)C)C(=O)O)C(=O)O`, the EC50 in assay [7] came to 22 pM; in [8] it was 7 pM; in assay [10], 64 pM; in [11], 48 pM. Moreover, the Ratio EC50 in [9] worked out at 9.1; in assay [12], 2.1.
Regarding `CCCCCCCCCCCCCCCC(=O)N[C@@H](CCC(=O)N[C@@H](CCC(=O)NCCCC[C@H](NC(=O)[C@H](CC(=O)O)NC(=O)[C@H](CO)NC(=O)[C@@H](NC(=O)[C@H](Cc1ccccc1)NC(=O)[C@@H](NC(=O)CNC(=O)[C@H](CCC(N)=O)NC(=O)[C@@H](CO)NC(=O)[C@@H](N)Cc1cnc[nH]1)[C@@H](C)O)[C@@H](C)O)C(=O)N[C@@H](CO)C(=O)N[C@@H](CCCCN)C(=O)N[C@@H](Cc1ccc(O)cc1)C(=O)N[C@@H](CC(C)C)C(=O)N[C@@H](CC(=O)O)C(=O)N[C@@H](CO)C(=O)N[C@@H](CCCNC(=N)N)C(=O)N[C@@H](C)C(=O)N[C@@H](C)C(=O)N[C@@H](CCC(N)=O)C(=O)N[C@@H](CC(=O)O)C(=O)N[C@@H](Cc1ccccc1)C(=O)N[C@H](C(=O)N[C@@H](CCC(N)=O)C(=O)N[C@@H](Cc1c[nH]c2ccccc12)C(=O)N[C@@H](CC(C)C)C(=O)N[C@@H](CC(C)C)C(=O)N[C@@H](CC(=O)O)C(=O)N[C@H](C(N)=O)[C@@H](C)O)C(C)C)C(=O)O)C(=O)O`, the EC50 in [7] came out at 63 pM; in assay [8], 20 pM; in assay [10], 21 pM; in assay [11], 38 pM. The values for the Ratio EC50 in assay [9] and in assay [12] were 1 and 0.6, respectively.
